In the library only some 3% were active in any assay of this set; here they are far more common.
esBAF inh: Bmi1 luciferase reporter increase in mESCs, primary screen, esBAF inhibitor project, mouse ES cells, Bmi1 luciferase knock-in, single point; 24 h; 100% = twice the neutral-well signal; reporter increase, % at 12.5 µM; 2% of 350,000 active; in the data active = activation above about 40%; inconclusive = no clear call, values can overlap the other calls;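 note: 0% = median of the plate's neutral control wells and 100% = double that signal; a rise in the Bmi1 reporter signal indicates esBAF inhibition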
MITF TRPM1 HTS: activators of MITF-driven TRPM1 promoter reporter, primary screen, cell-based, SK-MEL-5, luciferase, single point; SK-MEL-5 TRPM1-promoter luciferase, 24 h; % of positive control, neutral wells = 0; activation, % at 12.5 µM; 0.75% of 300,000 active; AID 588334, 2011;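 active = mean activation of at least 80% with every replicate also reaching 80%; inconclusive = mean reaches 80% but some replicate falls short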;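 note: 0% = neutral control wells and 100% = parthenolide positive control wells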
NSD2 inh: NSD2 histone methyltransferase inhibitors, primary screen, biochemical, AlphaScreen, single concentration, set 2. 0.54% of 310,000 active. NSD2 peptide methylation, 120 min. AID 743445, 2014. inhibition, % at 12.5 µM. Histone-lysine N-methyltransferase NSD2 (Homo sapiens), O96028; in the data active = inhibition above about 50%
Casp6 inh: human caspase-6 inhibitors, primary screen, biochemical, VEID-R110 fluorescence, single point, set 2; inhibition, % at 12.5 µM; purified caspase-6, Z-VEID-R110 cleavage fluorescence; 0.53% of 350,000 active; P55212;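 active = mean inhibition across replicates at least about 35%, with every replicate also reaching that limit, limit read from the data; inconclusive = only one of the two criteria met; inactive = neither criterion met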;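 note: 0% = median of neutral control wells and 100% = no fluorescence left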
Target sequence (P55212 24-179 limits assumed): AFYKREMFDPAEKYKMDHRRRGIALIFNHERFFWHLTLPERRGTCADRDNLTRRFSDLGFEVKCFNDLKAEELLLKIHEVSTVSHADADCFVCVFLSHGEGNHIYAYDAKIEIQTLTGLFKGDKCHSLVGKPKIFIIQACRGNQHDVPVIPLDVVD
Target sequence (P55212 194-293 limits assumed): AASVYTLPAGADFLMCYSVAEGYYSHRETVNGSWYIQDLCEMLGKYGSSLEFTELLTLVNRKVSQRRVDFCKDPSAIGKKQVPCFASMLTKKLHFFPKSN
XiGFP reactiv: activators of inactive X chromosome reactivation, primary screen, imaging, XiGFP fibroblasts, GFP high-content imaging, set 2; XiGFP mouse fibroblasts, % GFP-positive cells imaging, 3 d; cells co-treated with 5-aza-dC sensitizer; scaled so ellipticine positive control = 100%; activation, % at 7.58 µM; 0.055% of 360,000 active; AID 743238, 2013;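 active = mean normalized replicate activation at least 10% and every replicate at or above 10%; inconclusive = only one of the two criteria met; inactive = mean below 10% and not all replicates reach 10%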;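 note: 0% = median of on-plate neutral control wells and 100% = ellipticine 6 µM median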
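Assay system – SV40-immortalized XiGFP fibroblast cells, line 68-5-11 · Buffer or medium – DMEM supplemented with 5-aza-dC as sensitizing agent · Dosing – one concentration, pinned · Benchmarks – positive control ellipticine, 6 µM final · Times – 3 days compound exposure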
Wnt bcat act: Wnt/beta-catenin pathway activators, primary screen, cell-based, plate reader, single point; 1.2% of 300,000 active; activation, % at 9.35 µM; Wnt/beta-catenin reporter cell assay, activator; in the data active = activation above about 30%, passing the limit was not always enough; inconclusive = no clear call, values can overlap the other calls;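 note: 0% = neutral control wells and 100% = positive control wells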
Numbers without * were called inactive; ? = inconclusive; . = no result shown.

SMILES	esBAF inh	MITF TRPM1 HTS	NSD2 inh	Casp6 inh	XiGFP reactiv	Wnt bcat act
COc1ccc(NC(=O)c2cccc(OS(=O)(=O)N(C)C)c2)cc1	26.4	49.1	-1.3	1.4	0.1	54.7*
COc1ccc(-c2noc(-c3ccccc3C(=O)Nc3cccc(OC)c3)n2)cc1	12.3	12.7	-1.9	.	.	0.0
CCC(=O)N1CCN(c2ccc(NC(=O)c3cc4ccccc4o3)cc2)CC1	24.9	34.3	-0.2	.	.	.
Cc1nn(-c2ccccc2)c(Cl)c1/C=N/NC(=O)OC(C)(C)C	.	56.5	40.1	0.9	0.1	34.3*
CN(C)c1ccc(-n2cc3c(=O)n(C)c(=O)n(C)c3c2)cc1	70.7*	69.9	5.3	.	.	.
Cc1ccc(C)c(C(=O)O/N=C(\N)c2ccc(Br)cc2)c1	43.3*	.	26.9	.	.	26.5
Cc1cc(NC(=O)c2noc3c2CCCCC3)no1	11.2	69.9	0.8	-1.3	.	6.7
Cc1ccc2oc(-c3cccc(NC(=O)C4CCCO4)c3)nc2c1 (stereo not drawn)	79.1*	29.7	-2.2	.	.	.
COc1cc(/C=C2\SC(c3ccc(C)cc3)=NC2=O)cc(OC)c1O	.	0.6	6.3	1.3	.	-0.1
Cc1ccccc1NC(=O)c1onc2c1CCCC2	26.6	75.2	3.4	.	.	-0.4
O=C(NCCc1ccccc1)c1ccc(-c2cccnc2)c2ccoc12	43.6*	.	-2.0	4.6	-0.1	18.0
Cc1nn2cc(-c3ccc(Cl)cc3)nc2s1	-2.3	.	-2.0	.	.	71.3*
CCCCOc1ccc(-c2nnc(N)s2)cc1	.	36.0	-0.3	-3.4	0.2	9.4
N#CC1=C(SCC(=O)Nc2ccccc2)NC(=O)CC1c1ccco1 (stereo not drawn)	79.0*	54.5	-13.4	.	.	.
C/C(=N\OC(=O)c1cccc(C(F)(F)F)c1)c1sc(-c2ccccc2)nc1C	76.9*	?	-0.5	.	.	.
Nc1n[nH]c(N)c1N=Nc1cccc(F)c1	29.9	33.3	28.1	.	0.1	.
O=C(O)c1ccc(N/N=C/C=C/c2ccccc2[N+](=O)[O-])cc1	78.7*	112.4*	.	-3.9	0.1	10.4
CC(C)Nc1oc(-c2cccc3ccccc23)nc1C#N	38.2	85.7*	-5.7	.	.	.
Nc1c(C(=O)C2CC2)sc2nc3c(cc12)CCC3	.	117.3*	-6.1	0.4	-0.1	8.1
Cc1ccsc1C1Nc2ccccc2-c2nc3ccccc3n21 (stereo not drawn)	.	48.6	-4.9	-2.8	30.2*	18.6
COc1ccccc1S(=O)(=O)N[C@H]1CC[C@H](CCNC(=O)C2CCC2)O[C@@H]1CO	-2.1	.	.	0.5	-0.5	.
CCC(=O)Nc1ccc2c(c1)ncn2C	-1.5	1.6	0.4	-1.3	-0.3	-2.2
COC(=O)c1ccc(NC(=O)CSc2nc(=O)cc(N)n2-c2ccccc2)cc1	-1.8	5.6	-0.1	-1.4	0.0	2.2
c1cncc(C2Nc3ccccc3-c3nc4ccccc4n32)c1 (stereo not drawn)	59.3*	13.9	-1.0	5.0	.	7.0
COc1cc(/C=N/NC(=O)c2ccccc2)ccc1O	.	0.9	-2.1	-2.7	0.0	-2.4
O=C(c1ccc(-c2ccccc2Cl)o1)N1CCCC(C(F)(F)F)C1 (stereo not drawn)	50.9*	?	-2.8	-133.1	-0.1	-2.9
O=c1[nH]c(=O)n([C@H]2C[C@H](O)[C@@H](CO)O2)cc1Br	12.6	-21.4	.	-1.0	.	46.5*
Nc1nc2n[nH]nc2c(=O)[nH]1	103.3*	-62.7	.	-2.9	.	-2.8
Cc1cc(C)c(OCCN2C(=O)NC(C)(C)C2=O)c(Cl)c1	2.0	-3.7	1.0	.	.	-6.1

Compound activity deposited in PubChem BioAssay by Broad Institute.
